Common to all, as to assay type: functional, cell-based
The subject of one assay is SK-BR-3. The assay can be described thus: Cytotoxic activity against human SK-BR-3 cells after 48 hrs by MTT assay. Conditions: SK-BR-3, 48 h. In a few lines: (§1)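 Cells kept in RPMI1640 or DMEM with 10% FBS, 5% CO2, 37 °C. Adherent lines seeded in 96-well plates and left 12 h to attach; suspension cells (HL-60) seeded at drug addition, 1 × 10^5 cells/mL. Compounds at 0.0625, 0.32, 1.6, 8 and 40 µM in triplicate for 48 h. Viability by MTT; IC50 from growth curves via Reed and Muench method; cisplatin positive control.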

The test system of a further assay is SMMC-7721. The assay is described as follows: Cytotoxic activity against human SMMC7721 cells after 48 hrs by MTT assay. Particulars: SMMC-7721, 48 h. The procedure, abridged:
as §1

Another assay concerns A549. The assay can be described thus: Cytotoxic activity against human A549 cells after 48 hrs by MTT assay. Particulars: A549, 48 h. In a few lines: as §1
For a further assay, the system named is HL-60. The assay can be described thus: Cytotoxic activity against human HL60 cells after 48 hrs by MTT assay. Particulars: HL-60, 48 h. In a few lines:
as §1

As for `CC[C@@]12C=Cn3c4c(c5ccccc53)CC[N+]([O-])(CCC1)[C@H]42` (some centres undefined) [MELODININE G], the half-maximal inhibitory concentration (IC50) in the assay with SK-BR-3, in the assay on SMMC-7721, in the assay with A549 and in the assay on HL-60 was above 40 µM each time.
For `CC[C@@]12CCCN3C(=O)C=C4c5ccccc5N(C(=O)CC1)C432` (some centres undefined) [MELODININE E], the IC50 in the assay on SK-BR-3, in the assay with SMMC-7721, in the assay on A549 and with HL-60 was above 40 µM in each case.
On to `CC[C@]12CCC[N+]3([O-])CCc4c(n(c5ccccc45)[C@H](OC)C1)[C@H]23` (some centres undefined) [MELODININE F], for which the IC50 with SK-BR-3, with SMMC-7721, with A549 and with HL-60 was above 40 µM throughout.
Turning to `CC[C@]12CCCN3CCc4c(n(c5ccccc45)[C@H](OC)C1)[C@@H]32`, the half-maximal inhibitory concentration (IC50) in the assay with SK-BR-3, with SMMC-7721, with A549 and in the assay with HL-60 was above 40 µM throughout.
As for `COC(=O)C1=C2Nc3ccccc3[C@]23CCN2CC[C@H]1[C@@]1(O[C@H]1C)[C@@H]23` [MELODININE D], the half-maximal inhibitory concentration (IC50) in the assay on SK-BR-3, in the assay with SMMC-7721, with A549 and in the assay on HL-60 was above 40 µM throughout.
As for `CC[C@@H]1CN2CC[C@]34c5ccccc5-n5c3c(cc(C(=O)O)c5=O)[C@H]1C[C@H]24` [MELODININE C], the 50% inhibitory concentration (IC50) with SK-BR-3, with SMMC-7721, with A549 and with HL-60 was above 40 µM each time.
For the compound `CC[C@@H]1CN2CC[C@]34c5ccccc5-n5c3c(cc(C(=O)OC)c5=O)[C@H]1C[C@H]24` [LEUCONICINE B], the IC50 with SK-BR-3, in the assay with SMMC-7721, in the assay with A549 and with HL-60 was above 40 µM throughout.
`CCC1=CN2CC[C@]34c5ccccc5-n5c3c(cc(C(=O)OC)c5=O)[C@H]1C[C@H]24` [MELODININE B]: the half-inhibitory concentration (IC50) in the assay with SK-BR-3, in the assay on SMMC-7721, in the assay on A549 and in the assay on HL-60 was above 40 µM each time.
As for `CC[C@@H]1CN2CC[C@]34c5ccccc5-n5c3c(cc(C(N)=O)c5=O)[C@H]1C[C@H]24` [LEUCONICINE A], the IC50 in the assay with SK-BR-3, with SMMC-7721, with A549 and with HL-60 was above 40 µM throughout.
With `C/C=C(/C=O)[C@@H]1C[C@H]2c3[nH]c4ccccc4c3CCN2C=C1C(=O)OC` [VALLESIACHOTAMINE], the concentration for half-maximal inhibition (IC50) in the assay with SK-BR-3 is 24.7 µM; in the assay on SMMC-7721, 16.8 µM; with A549, 26 µM; in the assay on HL-60, 2 µM.
Turning to `CC[C@@]12C=Cn3c4c(c5ccccc53)CCN(CCC1)[C@H]42`, the concentration for half-maximal inhibition (IC50) with SK-BR-3, in the assay on SMMC-7721, in the assay with A549 and in the assay with HL-60 was above 40 µM in each case.

For the origin of these results see ChEMBL document CHEMBL1154869, “Melodinines A-G, monoterpenoid indole alkaloids from Melodinus henryi” (J Nat Prod, 2010).
